The source of these data is publication PMC3878182 (Xenobiotica; the fate of foreign compounds in biological …, 2013).

Data set [1] relates to hippocampal slice cultures. Briefly: LDH release in hippocampal slice cultures. The conditions noted are these: ethanol 200 mM, 14 d exposure. It counts as cell-based, Sprague Dawley rats (PND4 pups). Put shortly: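 Hippocampi from PND4 pups of timed-pregnant Sprague Dawley rats were cultured as slices. From 5 DIV, racemic test compound or vehicle (0.1 % DMSO) was added to 1 mL medium, renewed every 2 days for 14 days. LDH release was measured with a membrane-integrity fluorescence kit. Mean ± SEM, n = 2 wells per group.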
For orientation: LDH in the medium is a marker of cell lysis.

Data set [2] concerns hippocampal slice cultures. Briefly: Propidium iodide. The class given is cell-based, Sprague Dawley rats (PND4 pups). The settings on record: glutamate 20 mM, positive control, 3 d exposure.
Data set [3] has as its system liver tissue slices. Nature of the data set: Enantioselective analysis. It counts as in vitro ADME, Sprague-Dawley rats. The conditions noted are these: for Enantiomeric enrichment: liver slices from PB- and DEX-treated male and female rats incubated with racemic PCB 136. Put shortly:
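Liver slices from PB- or DEX-pretreated rats, two per vial in 2 mL K-H buffer, were incubated with racemic test compound (final 5 μM, from DMSO) for 2 h at 37 °C under 5% CO2/95% air in a dynamic system. Triplicate incubations were run per animal. Hydroxylated metabolites were methylated; atropisomers were separated on Chirasil-Dex (5-OH) or Cyclosil-B (4-OH) columns. EF = Area E(2)/(Area E(1) + Area E(2)).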

The subject of data set [4] is liver tissue slices. Nature of the data set: Liver slice viability. It counts as cell-based, Sprague-Dawley rats. The conditions noted are these: 2 h. Put shortly: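 Liver slices came from adult rats, either naive or pretreated with PB or DEX, taken 24 h after the last dose into cold Krebs-Henseleit buffer, pH 7.5. Two slices per vial in 2 mL buffer received test compound (final 5 μM) or DMSO, 2 h, 37 °C, 5 % CO2/95 % air. LDH in medium and homogenate gave % release = A1×D1/(A1×D1+A2×D2); viable was <30 %.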

Data set [5] deals with CYP1A2. Nature of the data set: Hepatic P450 transcript levels. The class given is in vivo, Sprague-Dawley rats.
The nature of data set [6]: Effect of inducer treatment on body and liver weights of rats. The settings on record: i.p. inducer treatment. The class given is in vivo, Sprague-Dawley rats.
Data set [7] deals with liver tissue slices. Nature of the data set: Formation of hydroxylated PCB 136 metabolites in liver tissue slices. The conditions noted are these: for Metabolite formation, slices / Metabolite formation, medium: 2 h; for Metabolite as percent of ΣOH-PCB: slices plus medium. The class given is in vitro ADME, Sprague-Dawley rats.
The test system of data set [8] is ryanodine receptor (RyR). The conditions noted are these: enantioselective; ref Pessah et al., 2009; cited from earlier work.
[9] abbreviates: DEX-treated female rats, PCB 136 5 μM (10 nmol).
The mark [10] stands for this setting: DEX-treated female rats, PCB 136 5 μM.
The mark [11] stands for this setting: DEX-treated male rats, PCB 136 5 μM (10 nmol).
Where [12] appears, read: DEX-treated male rats, PCB 136 5 μM.
Where [13] appears, read: PB-treated female rats, PCB 136 5 μM (10 nmol).
[14] abbreviates: PB-treated female rats, PCB 136 5 μM.
Where [15] appears, read: PB-treated male rats, PCB 136 5 μM (10 nmol).
The mark [16] stands for this setting: PB-treated male rats, PCB 136 5 μM (10 nmol), ND, not detected.
Where [17] appears, read: PB-treated male rats, PCB 136 5 μM.
Where [18] appears, read: naïve control (CTL) female rats, PCB 136 5 μM (10 nmol), ND, not detected.
[19] abbreviates: naïve control (CTL) female rats, PCB 136 5 μM, ND, not detected.
The mark [20] stands for this setting: naïve control (CTL) female rats.
The mark [21] stands for this setting: naïve control (CTL) male rats, PCB 136 5 μM (10 nmol), ND, not detected.
The mark [22] stands for this setting: naïve control (CTL) male rats, PCB 136 5 μM, ND, not detected.

As to `CCO` [ethanol, reference compound], in data set [1], the “LDH release relative to vehicle controls” value is on record as “significantly increased LDH release”.
With `N[C@@H](CCC(=O)O)C(=O)O` [glutamate, reference compound], the PI uptake entry in data set [2] was “significantly increased PI uptake”.
Regarding `Oc1cc(Cl)c(-c2c(Cl)ccc(Cl)c2Cl)c(Cl)c1Cl` [E(1)-4-OH-PCB], the Enantiomeric enrichment result in data set [3] is “enriched”.
Turning to `C[C@@H]1C[C@H]2[C@@H]3CCC4=CC(=O)C=C[C@]4(C)[C@@]3(F)[C@@H](O)C[C@]2(C)[C@@]1(O)C(=O)CO` [Dexamethasone (DEX), dexamethasone], the LDH release in data set [4] (liver tissue slices from DEX pretreated female rats) amounted to 19.6 ± 10.4%; in data set [4] (liver tissue slices from DEX pretreated male rats) it was 10.4 ± 3.6%. The entries for the “CYP1A2 transcript level vs CTL” value in data set [5] (liver slices from female rats) and in data set [5] (liver slices from male rats) were “not significantly changed” and “not changed”, respectively. In addition, the Liver weight was found to be 12.1 ± 0.2 g in data set [6] (female rats) and 16.8 ± 0.6 g in data set [6] (male rats). Besides, the “Percent change in body weight” value in data set [6] (female rats) is −12.0 ± 4.4 %; in data set [6] (male rats) it was −17.0 ± 0.7 %.
`Oc1cc(Cl)c(Cl)c(-c2c(Cl)ccc(Cl)c2Cl)c1Cl` [5-OH-PCB 136, 2,2′,3,3′,6,6′-hexachlorobiphenyl-5-ol]: in data set [3] (liver slices from PB- and DEX-treated male and female rats, racemic PCB 136 5 μM, 2 h, EF = Area E(2)/(Area E(1) + Area E(2)), range over groups), the “Enantiomeric fraction (EF)” value is 0.69–0.74. In addition, the “Metabolite formation, slices” value in data set [7] (setting [9]) is on record as 240 ± 110 pmol; in data set [7] (setting [10]), 4.9 ± 1.1 ng/mg protein; in data set [7] (setting [11]), 495 ± 95 pmol; in data set [7] (setting [12]), 7.7 ± 1.2 ng/mg protein; in data set [7] (setting [13]), 490 ± 100 pmol; in data set [7] (setting [14]) it was 11 ± 1.3 ng/mg protein. In addition, the “Metabolite formation, slices” value in data set [7] (setting [15]) stood at 900 ± 220 pmol; in data set [7] (setting [17]), 16.0 ± 2.0 ng/mg protein; in data set [7] (setting [18]), 12 ± 10 pmol; in data set [7] (setting [19]), 0.3 ± 0.2 ng/mg protein; in data set [7] (setting [21]), 50 ± 10 pmol; in data set [7] (setting [22]) it was 0.7 ± 0.2 ng/mg protein. Moreover, the “Metabolite as percent of ΣOH-PCB” value in data set [7] (DEX-treated female rats) worked out at 91 ± 4%; in data set [7] (DEX-treated male rats) it was 95 ± 1%; in data set [7] (PB-treated female rats), 93 ± 1%; in data set [7] (PB-treated male rats), 93 ± 4%; in data set [7] (setting [20]), 25 ± 16%; in data set [7] (naïve control (CTL) male rats), 43 ± 5%. Moreover, the “Metabolite formation, medium” value came out at 80 ± 37 pmol in data set [7] (DEX-treated male rats, PCB 136 5 μM (10 nmol), ND, not detected) and 115 ± 22 pmol in data set [7] (setting [16]).
As for `Oc1cc(Cl)c(Cl)c(-c2c(Cl)ccc(Cl)c2Cl)c1Cl` [E(2)-5-OH-PCB], in data set [3], the Enantiomeric enrichment entry was “enriched to a similar extent”.
As for `Clc1ccc(Cl)c(-c2c(Cl)ccc(Cl)c2Cl)c1Cl` [(−)-PCB 136], the “Sensitization of RyR” value in data set [8] was “active”. The Enantiomeric enrichment result in data set [3] was “slightly enriched”.
Take `Oc1cc(Cl)c(-c2c(Cl)ccc(Cl)c2Cl)c(Cl)c1Cl` [4-OH-PCB 136, 2,2′,3,3′,6,6′-hexachlorobiphenyl-4-ol]: the “Metabolite formation, slices” value in data set [7] (setting [9]) came out at 24 ± 19 pmol; in data set [7] (setting [10]), 0.5 ± 0.3 ng/mg protein; in data set [7] (setting [11]) it was 26 ± 5 pmol; in data set [7] (setting [12]), 0.4 ± 0.1 ng/mg protein; in data set [7] (setting [13]), 30 ± 4 pmol; in data set [7] (setting [14]), 0.7 ± 0.0 ng/mg protein. Also, the “Metabolite formation, slices” value in data set [7] (setting [15]) was 15 ± 5 pmol; in data set [7] (setting [17]), 0.3 ± 0.1 ng/mg protein; in data set [7] (setting [18]), 33 ± 4 pmol; in data set [7] (setting [19]), 0.7 ± 0.1 ng/mg protein; in data set [7] (setting [21]) it was 60 ± 30 pmol; in data set [7] (setting [22]) it was 1.0 ± 0.5 ng/mg protein. The “Metabolite as percent of ΣOH-PCB” value in data set [7] (DEX-treated female rats) was 7.7 ± 3.5%; in data set [7] (DEX-treated male rats), 4.3 ± 0.7%; in data set [7] (PB-treated female rats), 5.8 ± 1.0%; in data set [7] (PB-treated male rats), 1.5 ± 0.2%; in data set [7] (setting [20]), 75 ± 16%; in data set [7] (naïve control (CTL) male rats), 57 ± 5%. Moreover, the “4-OH-PCB 136 levels relative to 5-OH-PCB 136 levels (times higher)” value in data set [7] (liver slices from female CTL rats) is “approximately 3 times”.
`Oc1c(O)c(Cl)c(-c2c(Cl)ccc(Cl)c2Cl)c(Cl)c1Cl` [4,5-diOH-PCB 136, 2,2′,3,3′,6,6′-hexachlorobiphenyl-4,5-diol]: the “Metabolite formation, slices” value in data set [7] (setting [9]) is recorded as 3 ± 1 pmol; in data set [7] (setting [10]), 0.1 ± 0.0 ng/mg protein; in data set [7] (setting [11]), 6 ± 2 pmol; in data set [7] (setting [12]), 0.1 ± 0.0 ng/mg protein; in data set [7] (setting [13]), 6 ± 3 pmol; in data set [7] (setting [14]) it was 0.1 ± 0.1 ng/mg protein. In addition, the “Metabolite formation, slices” value is 32 ± 15 pmol in data set [7] (setting [15]) and 0.6 ± 0.3 ng/mg protein in data set [7] (setting [17]). The “Metabolite as percent of ΣOH-PCB” value in data set [7] (DEX-treated female rats) stood at 1.3 ± 0.3%; in data set [7] (DEX-treated male rats), 0.9 ± 0.3%; in data set [7] (PB-treated female rats), 1.0 ± 0.4%; in data set [7] (PB-treated male rats) it was 5.6 ± 3.6%. Besides, the “Metabolite formation, medium” value in data set [7] (setting [16]) came to 24 ± 34 pmol. The “Metabolite level in tissue slices” value in data set [7] (tissue slices from CTL rats) was “below the detection limit”.
